Measurements as given in paper PMC8177775 (Cancer Science, 2021).
Entries after “also recorded” stand apart in the source; their conditions may differ.

System: Japanese patients with solid tumors
Assay: Phase I dose-escalation study: safety, tolerability, DLT and MTD
Type: in vivo, human
Details: for Dose-limiting toxicities (DLTs): cycle 1
How it was run: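 Oral test compound (tosylate salt) was given QD on days 1–21 of 28-day cycles in cohorts of 3–6 patients at 60, 90 or 120 mg. Escalation used a modified continual reassessment method (Bayesian logistic regression, escalation with overdose control). DLT window was cycle 1 (28 days). AEs were coded with MedDRA 18.0 and graded by CTCAE v4.0 (Japanese). Analysis covered patients receiving ≥1 dose.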

[1] = Cohort 1 60 mg/d (n = 3), All grades
[2] = Cohort 1 60 mg/d (n = 3), Grade ≥ 3
[3] = Cohort 2 90 mg/d (n = 11), All grades
[4] = Cohort 2 90 mg/d (n = 11), Grade ≥ 3
[5] = Cohort 3 120 mg/d (n = 4), All grades

CC1(C)CCC2(CC1)N[C@@H](C(=O)N[C@@H]1CC[C@@H](C(N)=O)OC1)[C@H](c1ccnc(Cl)c1F)[C@]21C(=O)Nc2cc(Cl)ccc21 [milademetan, Milademetan]
Dose interruptions (60 mg/day): 2 n
Dose interruptions (90 mg/day): 5 n
Dose interruptions (120 mg/day): 3 n
Dose-limiting toxicities (DLTs) (120 mg/day cohort): three events of platelet count decreased and one nausea; also recorded: Four DLTs were observed in four patients
Dose-limiting toxicities (DLTs) (60-mg and 90-mg cohorts): No DLTs occurred
TEAE: Alanine aminotransferase increased [1]: 1 (33.3) n (%)
TEAE: Anemia [1]: 0 (0.0) n (%)
TEAE: Aspartate aminotransferase increased [1]: 0 (0.0) n (%)
TEAE: Constipation [1]: 2 (66.7) n (%)
TEAE: Decreased appetite [1]: 2 (66.7) n (%)
TEAE: Diarrhea [1]: 0 (0.0) n (%)
TEAE: Disease progression [1]: 0 (0.0) n (%)
TEAE: Fatigue [1]: 2 (66.7) n (%)
TEAE: Hypoalbuminemia [1]: 1 (33.3) n (%)
TEAE: Hyponatremia [1]: 0 (0.0) n (%)
TEAE: Hypophosphataemic rickets [1]: 0 (0.0) n (%)
TEAE: Jaundice cholestatic [1]: 0 (0.0) n (%)
TEAE: Lymphangiosis carcinomatosa [1]: 1 (33.3) n (%)
TEAE: Lymphocyte count decreased [1]: 1 (33.3) n (%)
TEAE: Nausea [1]: 3 (100.0) n (%)
TEAE: Neutrophil count decreased [1]: 0 (0.0) n (%)
TEAE: Platelet count decreased [1]: 0 (0.0) n (%)
TEAE: Pyrexia [1]: 0 (0.0) n (%)
TEAE: Sepsis [1]: 0 (0.0) n (%)
TEAE: Urinary tract infection [1]: 0 (0.0) n (%)
TEAE: Vomiting [1]: 0 (0.0) n (%)
TEAE: White blood cell count decreased [1]: 1 (33.3) n (%)
TEAE: Alanine aminotransferase increased [2]: 0 (0.0) n (%)
TEAE: Anemia [2]: 0 (0.0) n (%)
TEAE: Aspartate aminotransferase increased [2]: 0 (0.0) n (%)
TEAE: Constipation [2]: 0 (0.0) n (%)
TEAE: Decreased appetite [2]: 0 (0.0) n (%)
TEAE: Diarrhea [2]: 0 (0.0) n (%)
TEAE: Disease progression [2]: 0 (0.0) n (%)
TEAE: Fatigue [2]: 0 (0.0) n (%)
TEAE: Hypoalbuminemia [2]: 0 (0.0) n (%)
TEAE: Hyponatremia [2]: 0 (0.0) n (%)
TEAE: Hypophosphataemic rickets [2]: 0 (0.0) n (%)
TEAE: Jaundice cholestatic [2]: 0 (0.0) n (%)
TEAE: Lymphangiosis carcinomatosa [2]: 1 (33.3) n (%)
TEAE: Lymphocyte count decreased [2]: 0 (0.0) n (%)
TEAE: Nausea [2]: 0 (0.0) n (%)
TEAE: Neutrophil count decreased [2]: 0 (0.0) n (%)
TEAE: Platelet count decreased [2]: 0 (0.0) n (%)
TEAE: Pyrexia [2]: 0 (0.0) n (%)
TEAE: Sepsis [2]: 0 (0.0) n (%)
TEAE: Urinary tract infection [2]: 0 (0.0) n (%)
TEAE: Vomiting [2]: 0 (0.0) n (%)
TEAE: White blood cell count decreased [2]: 0 (0.0) n (%)
TEAE: Alanine aminotransferase increased [3]: 1 (9.1) n (%)
TEAE: Anemia [3]: 7 (63.6) n (%)
TEAE: Aspartate aminotransferase increased [3]: 2 (18.2) n (%)
TEAE: Constipation [3]: 2 (18.2) n (%)
TEAE: Decreased appetite [3]: 6 (54.5) n (%)
TEAE: Diarrhea [3]: 3 (27.3) n (%)
TEAE: Disease progression [3]: 0 (0.0) n (%)
TEAE: Fatigue [3]: 6 (54.5) n (%)
TEAE: Hypoalbuminemia [3]: 6 (54.5) n (%)
TEAE: Hyponatremia [3]: 3 (27.3) n (%)
TEAE: Hypophosphataemic rickets [3]: 1 (9.1) n (%)
TEAE: Jaundice cholestatic [3]: 1 (9.1) n (%)
TEAE: Lymphangiosis carcinomatosa [3]: 0 (0.0) n (%)
TEAE: Lymphocyte count decreased [3]: 1 (9.1) n (%)
TEAE: Nausea [3]: 7 (63.6) n (%)
TEAE: Neutrophil count decreased [3]: 3 (27.3) n (%)
TEAE: Platelet count decreased [3]: 8 (72.7) n (%)
TEAE: Pyrexia [3]: 3 (27.3) n (%)
TEAE: Sepsis [3]: 0 (0.0) n (%)
TEAE: Urinary tract infection [3]: 1 (9.1) n (%)
TEAE: Vomiting [3]: 3 (27.3) n (%)
TEAE: White blood cell count decreased [3]: 6 (54.5) n (%)
TEAE: Alanine aminotransferase increased [4]: 1 (9.1) n (%)
TEAE: Anemia [4]: 3 (27.3) n (%)
TEAE: Aspartate aminotransferase increased [4]: 0 (0.0) n (%)
TEAE: Constipation [4]: 0 (0.0) n (%)
TEAE: Decreased appetite [4]: 0 (0.0) n (%)
TEAE: Diarrhea [4]: 0 (0.0) n (%)
TEAE: Disease progression [4]: 0 (0.0) n (%)
TEAE: Fatigue [4]: 0 (0.0) n (%)
TEAE: Hypoalbuminemia [4]: 0 (0.0) n (%)
TEAE: Hyponatremia [4]: 1 (9.1) n (%)
TEAE: Hypophosphataemic rickets [4]: 1 (9.1) n (%)
TEAE: Jaundice cholestatic [4]: 1 (9.1) n (%)
TEAE: Lymphangiosis carcinomatosa [4]: 0 (0.0) n (%)
TEAE: Lymphocyte count decreased [4]: 0 (0.0) n (%)
TEAE: Nausea [4]: 0 (0.0) n (%)
TEAE: Neutrophil count decreased [4]: 0 (0.0) n (%)
TEAE: Platelet count decreased [4]: 1 (9.1) n (%)
TEAE: Pyrexia [4]: 0 (0.0) n (%)
TEAE: Sepsis [4]: 0 (0.0) n (%)
TEAE: Urinary tract infection [4]: 1 (9.1) n (%)
TEAE: Vomiting [4]: 0 (0.0) n (%)
TEAE: White blood cell count decreased [4]: 0 (0.0) n (%)
TEAE: Alanine aminotransferase increased [5]: 2 (50.0) n (%)
TEAE: Anemia [5]: 2 (50.0) n (%)
TEAE: Aspartate aminotransferase increased [5]: 2 (50.0) n (%)
TEAE: Constipation [5]: 1 (25.0) n (%)
TEAE: Decreased appetite [5]: 3 (75.0) n (%)
TEAE: Diarrhea [5]: 2 (50.0) n (%)
TEAE: Disease progression [5]: 1 (25.0) n (%)
TEAE: Fatigue [5]: 1 (25.0) n (%)
TEAE: Hypoalbuminemia [5]: 1 (25.0) n (%)
TEAE: Hyponatremia [5]: 2 (50.0) n (%)
